We go through three molecules from ChEMBL document CHEMBL2331340, “Novel antitumor indolizino[6,7-b]indoles with multiple modes of action: DNA cross-linking and topoisomerase I and II inhibition” (J Med Chem, 2013).

Calls of active or inactive are those of the source. The calls are words filed in the database; no cut-off is given here.

Data set [1] can be described thus: Cytotoxicity against human CL141T cells after 72 hrs by Alamar blue assay. It counts as functional, cell-based. In outline: (§1)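 Cells exposed to compound for 72 h, then Alamar blue added with a further 10−12 h at 37 °C and a spectrophotometric read. IC50 from six or seven concentrations by median-effect analysis; mean ± STDEV, n = 3. CL141T is a line derived from a patient lung tumor passaged as a SCID mouse xenograft.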
(Resazurin is reduced to fluorescent resorufin, in cell work by metabolically active cells.)

Data set [2] can be described thus: Cytotoxicity against human OECM1 cells after 72 hrs by Alamar blue assay. The settings on record: OECM1, 72 h. The class given is functional, cell-based. In outline:
as §1

The test system of the next data set is PC-3. Kind of data set: Cytotoxicity against human PC3 cells after 72 hrs by Alamar blue assay. It counts as functional, cell-based. The settings on record: PC-3, 72 h. In outline:
as §1

In another data set the test system is HCT-116. In words: Cytotoxicity against human HCT116 cells after 72 hrs by Alamar blue assay. It counts as functional, cell-based. The settings on record: HCT-116, 72 h. In outline:
as §1

A further data set relates to CCRF-CEM. Kind of data set: Cytotoxicity against human CCRF-CEM cells after 72 hrs by XTT assay. It counts as functional, cell-based. Put shortly: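 CCRF-CEM T-ALL cells incubated with compound for 72 h. XTT with phenazine methosulfate then added for 6 h at 37 °C, absorbance read at 450 and 630 nm. IC50 from six or seven concentrations by median-effect analysis; mean ± STDEV, n = 3.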
On the technique in general: Tetrazolium dyes change colour on reduction, which living cells bring about.

Data set [3] is described as follows: Cytotoxicity against human H460 cells after 72 hrs by Alamar blue assay. The class given is functional, cell-based. The settings on record: NCI-H460, 72 h. In outline:
as §1

The next data set relates to Escherichia coli. Kind of data set: Induction of Escherichia coli pEGFP-N1 DNA interstrand cross-linking at 1 to 10 uM after 2 hrs by alkaline agarose gel shift assay. In outline:
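Plasmid pEGFP-N1 DNA (1500 ng) incubated with compound at 1, 5 and 10 μM in 3 mM NaCl/1 mM sodium phosphate pH 7.4/1 mM EDTA, 2 h at 37 °C. DNA then BamHI-linearized, EtOH-precipitated, denatured in 0.5 N NaOH/10 mM EDTA, run on 0.8% alkaline agarose at 4 °C (18 V, 22 h), stained with ethidium bromide.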

Data set [4] is described as follows: Cytotoxicity against human KB-VIN10 cells after 72 hrs by Alamar blue assay. The settings on record: KB-VIN10, 72 h.
Data set [5] concerns MX1. Kind of data set: Cytotoxicity against human MX1 cells after 72 hrs by SRB assay. The class given is functional, cell-based. As to conditions: MX1, 72 h. (The SRB assay estimates cell density from bound dye.)
A further data set concerns A549. In words: Cytotoxicity against human A549 cells after 72 hrs by Alamar blue assay. It counts as functional, cell-based. As to conditions: A549, 72 h. In outline:
as §1

For data set [6], the target named is T1, DNA topoisomerase 1 (Homo sapiens) (UniProt P11387).
T1 sequence (whole entry): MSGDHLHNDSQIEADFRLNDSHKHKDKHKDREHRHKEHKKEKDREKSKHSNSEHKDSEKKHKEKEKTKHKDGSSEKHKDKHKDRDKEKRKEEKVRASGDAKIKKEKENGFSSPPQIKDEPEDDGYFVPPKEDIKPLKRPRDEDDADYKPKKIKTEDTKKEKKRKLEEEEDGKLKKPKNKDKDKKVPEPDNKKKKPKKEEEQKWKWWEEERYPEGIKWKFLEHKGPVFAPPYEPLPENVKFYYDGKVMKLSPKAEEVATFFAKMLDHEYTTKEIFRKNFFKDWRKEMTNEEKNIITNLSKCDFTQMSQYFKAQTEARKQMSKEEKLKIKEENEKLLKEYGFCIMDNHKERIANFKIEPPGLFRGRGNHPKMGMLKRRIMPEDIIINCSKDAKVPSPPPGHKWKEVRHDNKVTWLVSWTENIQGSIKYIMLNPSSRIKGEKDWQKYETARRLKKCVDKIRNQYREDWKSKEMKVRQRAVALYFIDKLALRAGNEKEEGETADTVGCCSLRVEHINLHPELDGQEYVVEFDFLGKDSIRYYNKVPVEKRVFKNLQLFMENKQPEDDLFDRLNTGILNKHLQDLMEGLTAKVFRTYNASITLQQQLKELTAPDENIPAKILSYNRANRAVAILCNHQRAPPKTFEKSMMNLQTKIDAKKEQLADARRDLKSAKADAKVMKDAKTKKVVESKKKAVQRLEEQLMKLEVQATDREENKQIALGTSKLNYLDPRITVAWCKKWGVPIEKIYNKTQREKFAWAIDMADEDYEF
In words: Inhibition of DNA topoisomerase 1 (unknown origin)-mediated relaxation of supercoiled pHOT DNA at 25 to 200 uM after 30 to 45 mins by agarose gel electrophoresis. In outline:
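Supercoiled pHOT DNA (200 ng) and compound in 10 mM Tris-HCl pH 7.9 with 1 mM EDTA at 37 °C. Reaction started with 1 unit topo I, run 30−45 min, stopped with 10% SDS. Products separated on 1% agarose at 50 V for 90 min and stained with ethidium bromide.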

Data set [7] is described as follows: Resistance factor, ratio of IC50 for human KB-VIN10 cells to IC50 for human KB cells. The class given is functional.
Data set [8] can be described thus: Cytotoxicity against human HEL299 cells. The class given is cell-based. The settings on record: HEL 299.
The test system of another data set is HT-29. Kind of data set: Cytotoxicity against human HT-29 cells after 72 hrs by Alamar blue assay. It counts as functional, cell-based. As to conditions: HT-29, 72 h. In outline: as §1
In data set [9] the target is DNA topoisomerase 2-alpha (Homo sapiens) (UniProt P11388). In words: Inhibition of DNA topoisomerase 2 (unknown origin)-mediated relaxation of supercoiled pHOT DNA after 30 to 45 mins by agarose gel electrophoresis. In outline: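 Supercoiled pHOT DNA (125 ng) with compound in buffer stated as 0.5 M Tris-HCl pH 8.0, 1.5 M NaCl, 100 mM MgCl2, 5 mM DTT, 300 μg/mL BSA, 20 mM ATP, at 37 °C. Methods state 6 units topo II, figure legend 5 units; 30−45 min, SDS stop. Products run on 1% agarose and stained with ethidium bromide.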
Chain of DNA topoisomerase 2-alpha (Homo sapiens) (P11388 whole entry): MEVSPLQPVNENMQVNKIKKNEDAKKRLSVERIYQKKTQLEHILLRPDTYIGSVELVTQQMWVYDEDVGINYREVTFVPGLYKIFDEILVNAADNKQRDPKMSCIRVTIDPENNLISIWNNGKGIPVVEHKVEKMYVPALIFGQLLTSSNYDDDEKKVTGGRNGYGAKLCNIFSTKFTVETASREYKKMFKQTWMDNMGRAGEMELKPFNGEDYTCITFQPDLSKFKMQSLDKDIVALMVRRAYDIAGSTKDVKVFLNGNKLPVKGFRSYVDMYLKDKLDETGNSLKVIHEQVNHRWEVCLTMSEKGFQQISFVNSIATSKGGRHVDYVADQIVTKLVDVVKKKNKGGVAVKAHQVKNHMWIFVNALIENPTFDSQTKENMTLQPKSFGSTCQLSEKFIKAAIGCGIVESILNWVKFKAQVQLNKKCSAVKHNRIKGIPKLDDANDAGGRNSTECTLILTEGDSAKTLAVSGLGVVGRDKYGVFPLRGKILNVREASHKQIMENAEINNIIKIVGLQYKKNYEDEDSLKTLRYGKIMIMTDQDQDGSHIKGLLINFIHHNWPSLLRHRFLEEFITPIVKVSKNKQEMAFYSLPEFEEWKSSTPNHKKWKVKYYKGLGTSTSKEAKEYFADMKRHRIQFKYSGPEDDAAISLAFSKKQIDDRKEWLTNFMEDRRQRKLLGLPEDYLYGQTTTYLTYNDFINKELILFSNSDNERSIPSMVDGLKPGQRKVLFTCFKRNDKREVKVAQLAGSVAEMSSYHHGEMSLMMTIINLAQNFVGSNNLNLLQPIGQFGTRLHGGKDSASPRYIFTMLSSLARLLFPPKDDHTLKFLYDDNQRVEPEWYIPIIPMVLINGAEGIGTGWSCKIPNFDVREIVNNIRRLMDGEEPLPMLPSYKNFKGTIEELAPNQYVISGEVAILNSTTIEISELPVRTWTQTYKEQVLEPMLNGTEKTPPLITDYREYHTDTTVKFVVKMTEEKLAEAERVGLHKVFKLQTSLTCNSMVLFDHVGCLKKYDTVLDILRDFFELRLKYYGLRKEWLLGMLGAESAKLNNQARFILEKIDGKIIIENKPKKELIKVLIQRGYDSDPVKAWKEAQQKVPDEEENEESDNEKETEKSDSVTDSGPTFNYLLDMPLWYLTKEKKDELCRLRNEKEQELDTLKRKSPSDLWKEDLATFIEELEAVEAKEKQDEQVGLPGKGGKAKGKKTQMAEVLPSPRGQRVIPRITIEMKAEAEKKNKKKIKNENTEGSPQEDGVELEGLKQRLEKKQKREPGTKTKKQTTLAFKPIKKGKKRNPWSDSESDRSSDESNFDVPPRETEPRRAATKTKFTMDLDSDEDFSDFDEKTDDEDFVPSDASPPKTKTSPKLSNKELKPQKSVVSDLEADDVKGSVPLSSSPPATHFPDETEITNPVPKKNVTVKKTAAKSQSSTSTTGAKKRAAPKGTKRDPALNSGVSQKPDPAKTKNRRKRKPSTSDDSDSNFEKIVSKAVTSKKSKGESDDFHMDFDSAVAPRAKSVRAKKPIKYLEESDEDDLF

The test system of a further data set is KB. In words: Cytotoxicity against human KB cells after 72 hrs by Alamar blue assay.
A short description of data set [10]: Cytotoxicity against human MES-SA/Dx5 cells after 72 hrs by Presto Blue assay. It counts as functional, cell-based. As to conditions: MES-SA/Dx5, 72 h. In outline: (§2)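 MES-SA and doxorubicin-resistant MES-SA/dx5 cells exposed for 72 h, then PrestoBlue added for 3 h at 37 °C, absorbance read at 570 and 600 nm. IC50 by median-effect analysis of six or seven concentrations; mean ± STDEV of three to six independent experiments.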

Another data set deals with MES-SA. Kind of data set: Resistance factor, ratio of IC50 for human MES-SA/Dx5 cells to IC50 for human MES-SA cells. The class given is functional.
Data set [11] is described as follows: Cytotoxicity against human MES-SA cells after 72 hrs by Presto Blue assay. The class given is functional, cell-based. Put shortly:
as §2

The nature of data set [12]: Cell cycle arrest in human CL141T cells assessed as accumulation at G2/M phase at 2 x IC50 after 24 hrs by propidium iodide staining-based FACS flow cytometric analysis. The class given is functional. Put shortly:
(§3)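 CL141T cells treated at 0.5-, 1- and 2-fold IC50 for 24, 48 and 72 h. Cells fixed in ice-cold 70% EtOH, then stained with 4 μg/mL propidium iodide in PBS with 1% Triton X-100 and 0.1 mg/mL RNase A. Phase distribution from flow cytometry DNA histograms; sub-G1 fraction scored as well.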

Data set [13] relates to NCI-H460. Kind of data set: Induction of apoptosis in human H460 cells assessed as increase in cleaved caspase 7 expression at IC50 after 24 to 72 hrs by Western blotting analysis. The class given is functional, cell-based. Put shortly: (§4)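 H460 cells treated at IC50 for 24 and 72 h. Lysate proteins separated by SDS-PAGE and blotted to nitrocellulose, blocked in 5% milk/PBST. Primary antibodies to caspase-3, caspase-7, PARP (full-length and cleaved) and β-actin applied for 1 h at room temperature or overnight at 4 °C; HRP secondary with ECL detection.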

In data set [14] the test system is NCI-H460. In words: Induction of apoptosis in human H460 cells assessed as increase in cleaved caspase 3 expression at IC50 after 24 to 72 hrs by Western blotting analysis. It counts as functional, cell-based. In outline:
as §4

In data set [15] the test system is NCI-H460. In words: Induction of apoptosis in human H460 cells assessed as increase in apoptotic cells at IC50 after 24 hrs by annexin V-FITC/propidium iodide staining-based FACS flow cytometric analysis (reference value: 4.1%). It counts as functional.
Data set [16] deals with MX1. Kind of data set: Antitumor activity against human MX1 cells xenografted in nude mouse assessed as tumor growth inhibition at 25 mg/kg, iv qd administered 3 days measured on day 20 relative to vehicle-treated control. The settings on record: read-out: TGI. The class given is functional.
Data set [17] deals with NCI-H460. In words: Induction of apoptosis in human H460 cells assessed as increase in cleaved PARP expression at IC50 after 24 to 72 hrs by Western blotting analysis. The class given is functional, cell-based. In outline:
as §4

Data set [18] can be described thus: Cell cycle arrest in human CL141T cells assessed as accumulation at S phase at 0.5 x IC50 after 24 hrs by propidium iodide staining-based FACS flow cytometric analysis. It counts as functional. In outline:
as §3

Data set [19] can be described thus: Cell cycle arrest in human CL141T cells assessed as accumulation at sub-G1 phase at 0.5 x IC50 to 2 x IC50 after 72 hrs by propidium iodide staining-based FACS flow cytometric analysis. The class given is functional. In outline: as §3
Data set [20] is described as follows: Cell cycle arrest in human CL141T cells assessed as accumulation at G1 phase at 1 x IC50 to 2 x IC50 after 24 hrs by propidium iodide staining-based FACS flow cytometric analysis. It counts as functional. Put shortly: as §3
The subject of another data set is Mus musculus. In words: Toxicity in nude mouse xenografted with human MX1 cells assessed as body weight loss at 25 mg/kg, iv qd administered 3 days measured for 20 days. It counts as organism-based. Also on record: dose 25 mg/kg, route intravenous. As to conditions: in vivo, 480 h.
Data set [21] in a line: Cell cycle arrest in human CL141T cells assessed as accumulation at S phase at 1 x IC50 to 2 x IC50 after 24 hrs by propidium iodide staining-based FACS flow cytometric analysis. It counts as functional. Put shortly:
as §3

Data set [22] is described as follows: Cell cycle arrest in human CL141T cells assessed as accumulation at G2/M phase at 0.5 x IC50 to 1 x IC50 after 48 to 72 hrs by propidium iodide staining-based FACS flow cytometric analysis. It counts as functional. In outline: as §3
The test system of data set [23] is NCI-H460. Kind of data set: Induction of apoptosis in human H460 cells assessed as increase in apoptotic cells at IC50 after 72 hrs by annexin V-FITC/propidium iodide staining-based FACS flow cytometric analysis (reference value: 9.29%). The class given is functional.

Turning to `CCNC(=O)OCc1c(COC(=O)NCC)c2n(c1C)Cc1c(c3ccccc3n1CC)C2`, the IC50 in [1] was found to be 1400 nM; in data set [2], 4900 nM; in the data set with PC-3 it was 4610 nM; with HCT-116, 3220 nM; in the data set on CCRF-CEM, 140 nM; in [3], 5140 nM. Besides, the result in the data set with Escherichia coli was Active.
Turning to `CCNC(=O)OCc1c(COC(=O)NCC)c2n(c1C)Cc1c(c3ccccc3n1C)C2`, the 50% inhibitory concentration (IC50) was determined as 2600 nM in data set [4]; 460 nM in the data set on MX1 [5]; 4830 nM in the data set on A549; 15500 nM in data set [8]; 11300 nM in the data set on HT-29; 2840 nM in data set [1]. Also, the IC50 with KB was found to be 2750 nM; in data set [2], 1900 nM; in the data set on PC-3 it was 4110 nM; with HCT-116, 2330 nM; in data set [10] it was 280 nM; in the data set on CCRF-CEM, 40 nM. The same molecule gave an IC50 in data set [11] of 780 nM. Also, the inhibition entry in data set [6] is “Active”. The “Ratio IC50” value in data set [7] worked out at 0.94; in the data set with MES-SA, 0.36. Moreover, the inhibition entry in [9] is “Dose-dependent effect”.
In the case of `CCn1c2c(c3ccccc31)Cc1c(CO)c(CO)c(C)n1C2`, the outcome in data set [12] was inactive. For the same molecule, the IC50 in data set [4] came out at 900 nM; with A549 it was 2970 nM; in data set [8], 2240 nM; in the data set with HT-29 it was 6150 nM; in data set [1] it was 790 nM; in the data set with KB, 1470 nM. Further, the IC50 in data set [2] amounted to 1170 nM; with PC-3, 2660 nM; in the data set on HCT-116 it was 1710 nM; in data set [10], 240 nM; in the data set on CCRF-CEM, 100 nM; in [3], 730 nM. For the same molecule, in [11], the IC50 was 400 nM. For the same molecule, the outcome (in the data set with NCI-H460 [13]; in the data set with NCI-H460 [14]; in the data set with NCI-H460 [17]; in [18]; in data set [19]; in [20]) was Active. The result (in data set [21]; in [22]; in the data set with Escherichia coli) was Active. The Activity with NCI-H460 [15] is reported as 12.92%; in the data set on Mus musculus, “Toxic”; in the data set on NCI-H460 [23], 43.52%. The inhibition in vivo at 25 mg/kg in the data set with MX1 [16] is above 99%. Moreover, the “Ratio IC50” value in [7] turned out to be 0.62; in the data set with MES-SA it was 0.6.

Usually IC50 stands for the concentration that gives 50% inhibition. Read a low IC50 as greater potency.
